In ChEMBL document CHEMBL4732136, “Synthesis, Tumor Specificity, and Photosensitizing Efficacy of Erlotinib-Conjugated Chlorins and Bacteriochlorins: Identification of a Highly Effective Candidate for Photodynamic Therapy of Cancer” (J Med Chem, 2021):

Assays:
[1] = Drug uptake in human CFSE-stained HN-121 cells assessed as increase in drug retention at 1.6 uM in medium with 10% FBS followed by 48 hrs chase period by inverted fluorescence microscopic analysis; assay type: ADME, cell-based; settings: hn-121, 48 h
[2] = Drug uptake in skin of SCID mouse xenografted with human UMUC3 cells at 0.47 micromol/kg, iv pretreated with compound followed by light irradiation at a dose of 135 J/cm2 and 75 mW/cm2 measured at 24 hrs by IVIS analysis; assay type: ADME, organism-based, Skin of body; settings: in vivo, dose 0.47 µmol/kg
Summary of the method: (§1)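 Female SCID mice with UMUC3 flank/shoulder tumors, 3 per group. PS in 1% Tween80/5% dextrose given iv at 0.47, 0.25 or 0.125 μmol/kg. Whole-body fluorescence imaging by IVIS at several times after injection; average radiant efficiency measured in tumor, liver and skin.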

[3] = Drug uptake in tumor of SCID mouse xenografted with FaDu cells assessed as fold increase at 0.47 micromol/kg, iv pretreated with compound followed by light irradiation at a dose of 135 J/cm2 and 75 mW/cm2 and measured at 24 hrs by IVIS analysis; assay type: ADME, organism-based, Neoplasm; settings: in vivo, dose 0.47 µmol/kg
Summary of the method: (§2)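 Female SCID mice bearing FaDu tumors 4–5 mm in diameter, 3 per group. PS in 1% Tween80/5% dextrose given iv at 0.47, 0.25 or 0.125 μmol/kg. IVIS whole-body fluorescence imaged at several time points; average radiant efficiency measured in tumor, liver and skin.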

[4] = Drug uptake in tumor of SCID mouse xenografted with human UMUC3 cells at 0.47 micromol/kg, iv pretreated with compound followed by light irradiation at a dose of 135 J/cm2 and 75 mW/cm2 measured after 24 hrs by IVIS analysis; assay type: ADME, organism-based, Neoplasm; settings: in vivo, dose 0.47 µmol/kg; summary of the method: as §1
[5] = system: FaDu; assay: Photodynamic antitumor activity against human FaDu cells xenografted in SCID mouse assessed as cure rate at 0.47 micromol/kg, iv pretreated with compound followed by light irradiation at a dose of 135 J/cm2 and 75 mW/cm2 measured at 24 hrs relative to control; assay type: functional; settings: dose 0.47 µmol/kg
Summary of the method: (§3)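 FaDu-bearing female SCID mice (5 per group per experiment) given iv PS at 0.47, 0.25 or 0.125 μmol/kg in Tween80/dextrose. Tumors irradiated 24 h post-injection at 665 nm, 135 J/cm², 75 mW/cm². Tumor growth measured daily for 60 days, with euthanasia above 400 mm³. Cure taken as tumor-free at day 60; survival analysed by log-rank test.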

[6] = Drug uptake in human FaDu clone 49 cells assessed as increase in drug retention at 1.6 uM in RPMI medium with 10% FBS followed by 48 hrs chase period by inverted fluorescence microscopic analysis
[7] = Drug uptake in skin of SCID mouse xenografted with FaDu cells at 0.47 micromol/kg, iv pretreated with compound followed by light irradiation at a dose of 135 J/cm2 and 75 mW/cm2 and measured at 24 hrs by IVIS analysis; assay type: ADME, organism-based, Skin of body; settings: in vivo, dose 0.47 µmol/kg; summary of the method: as §2
[8] = system: UMUC3; assay: Photosensitizing activity in human UMUC3 cells assessed as reduction in cell viability pretreated with compound for 24 hrs followed by light irradiation at 1 J/cm2 and measured after 48 hrs by MTT assay; assay type: functional, cell-based; settings: UMUC3, light or radiation study
Summary of the method: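 Cells plated 0.01x10⁶ to 0.05x10⁶ cells/ml and allowed to adhere 24 h before photosensitizer was added, top dose 1600 nM with 2-fold serial dilutions. Plates received no light (0 J/cm²) or 1 J/cm² at 565 mW, 15 cm spot. After 48 h, MTT added for 3 h, formazan solubilized in DMSO and read at 570 nm; IC₅₀ fitted from dose-response.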

[9] = system: FaDu; assay: Photosensitizing activity in human FaDu cells assessed as reduction in cell viability pretreated with compound for 24 hrs followed by light irradiation at 1 J/cm2 and measured after 48 hrs by MTT assay; assay type: functional, cell-based; settings: light or radiation study
Summary of the method: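 Cells seeded at 0.01–0.05 x 10⁶ cells/ml; PS added 24 h after plating, top dose 1600 nM with 2-fold serial dilutions. Plates given 0 or 1 J/cm² light. MTT added 48 h later, formazan dissolved in DMSO, absorbance at 570 nm; IC50 from curve fitting.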

[10] = Drug uptake in tumor of SCID mouse xenografted with FaDu cells at 0.47 micromol/kg, iv pretreated with compound followed by light irradiation at a dose of 135 J/cm2 and 75 mW/cm2 and measured at 24 hrs by IVIS analysis; assay type: ADME, organism-based, Neoplasm; settings: in vivo, dose 0.47 µmol/kg; summary of the method: as §2
[11] = system: FaDu; assay: Photodynamic antitumor activity against human FaDu cels xenografted in SCID mouse assessed as cure rate at 0.47 micromol/kg, iv pretreated with compound followed by light irradiation at a dose of 135 J/cm2 and 75 mW/cm2 and measured at 24 hrs post dose relative to control; assay type: functional; settings: dose 0.47 µmol/kg; summary of the method: as §3
[12] = Drug uptake in liver of SCID mouse xenografted with FaDu cells at 0.47 micromol/kg, iv pretreated with compound followed by light irradiation at a dose of 135 J/cm2 and 75 mW/cm2 and measured at 24 hrs by IVIS analysis; assay type: ADME, organism-based; settings: in vivo, dose 0.47 µmol/kg; summary of the method: as §2
[13] = Drug uptake in liver of SCID mouse xenografted with human UMUC3 cells at 0.47 micromol/kg, iv pretreated with compound followed by light irradiation at a dose of 135 J/cm2 and 75 mW/cm2 measured at 24 hrs by IVIS analysis; assay type: ADME, organism-based; settings: in vivo, dose 0.47 µmol/kg; summary of the method: as §1
[14] = Drug uptake in liver of SCID mouse xenografted with human UMUC3 cells at 0.47 micromol/kg, iv pretreated with compound followed by light irradiation at a dose of 135 J/cm2 and 75 mW/cm2 measured after 2 to 24 hrs by IVIS analysis; assay type: ADME, organism-based; settings: in vivo, time 2-24 hrs, dose 0.47 µmol/kg; summary of the method: as §1
[15] = Drug uptake in skin of SCID mouse xenografted with human UMUC3 cells at 0.47 micromol/kg, iv pretreated with compound followed by light irradiation at a dose of 135 J/cm2 and 75 mW/cm2 measured after 2 to 24 hrs by IVIS analysis; assay type: ADME, organism-based, Skin of body; settings: in vivo, time 2-24 hrs, dose 0.47 µmol/kg; summary of the method: as §1
[16] = Drug uptake in tumor of SCID mouse xenografted with human UMUC3 cells at 0.47 micromol/kg, iv pretreated with compound followed by light irradiation at a dose of 135 J/cm2 and 75 mW/cm2 measured after 2 to 24 hrs by IVIS analysis; assay type: ADME, organism-based, Neoplasm; settings: in vivo, time 2-24 hrs, dose 0.47 µmol/kg; summary of the method: as §1
[17] = Drug uptake in human HNT1 cells at 3.2 uM incubated for 30 mins in DMEM media with 10% FBS followed by […] in compound-free medium by inverted fluorescence microscopic analysis; assay type: ADME, cell-based; settings: hnt1, 0.5 h, in the assay text read “in serum-free medium” for “in DMEM media with 10% FBS”
Summary of the method: (§4)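 Confluent HNT1 cultures (passage 116) given 3.2 μM PS for 30 min in serum-free medium, then 5 h in serum-containing medium with PS, then 15 h chase in serum medium without PS. Fluorescence recorded at 100X with varied camera exposures and quantified digitally; pixel signal normalized to time and cell number.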

[18] = Drug uptake in human HNT1 cells at 3.2 uM incubated for 30 mins in serum free medium followed by […] in compound-free medium by inverted fluorescence microscopic analysis; assay type: ADME, cell-based; settings: hnt1, 0.5 h; summary of the method: as §4
[19] = system: UMUC3; assay: Photodynamic antitumor activity against human UMUC3 cells xenografted in SCID mouse assessed as tumor retention at 0.47 micromol/kg, iv pretreated with compound followed by light irradiation at a dose of 135 J/cm2 and 75 mW/cm2 measured at day 30 post dose relative to control; assay type: functional; settings: dose 0.47 µmol/kg; time 30 day
Summary of the method: (§5)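 UMUC3-bearing female SCID mice given iv PS in 1% Tween80/5% dextrose. Mice restrained and tumors irradiated at 665 nm, 135 J/cm² over 30 min at 75 mW/cm², at the time of maximal tumor uptake. Tumor regrowth measured daily for 60 days; mice euthanized above 400 mm³. Cure plotted as survival curves and compared by log-rank (Mantel-Cox) test.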

[20] = system: FaDu; assay: Photodynamic antitumor activity against human FaDu cels xenografted in SCID mouse assessed as cure rate at 0.47 micromol/kg, iv pretreated with compound followed by light irradiation at a dose of 135 J/cm2 and 75 mW/cm2 and measured after 60 days post dose relative to control; assay type: functional; settings: dose 0.47 µmol/kg; time 60 day; summary of the method: as §3
[21] = Drug uptake in tumor of SCID mouse xenografted with human UMUC3 cells assessed as drug accumulation by measuring fold decrease to that of liver at 0.47 micromol/kg, iv followed by light irradiation at 665 nm at a dose of 135 J/cm2 and 75 mW/cm2 and measured after 24 hrs by IVIS analysis; assay type: ADME, organism-based, Neoplasm; settings: in vivo; summary of the method: as §1
[22] = system: UMUC3; assay: Photodynamic antitumor activity against human UMUC3 cels xenografted in SCID mouse assessed as cure rate at 0.47 micromol/kg, iv pretreated with compound followed by light irradiation at a dose of 135 J/cm2 and 75 mW/cm2 and measured after 60 days post dose relative to control; assay type: functional; settings: dose 0.47 µmol/kg; time 60 day; summary of the method: as §5
[23] = Drug uptake in tumor of SCID mouse xenografted with FaDu cells assessed as drug accumulation by measuring fold increase to that of liver at 0.47 micromol/kg, iv pretreated with compound followed by light irradiation at a dose of 135 J/cm2 and 75 mW/cm2 and measured after 24 hrs by IVIS analysis; assay type: ADME, organism-based, Neoplasm; settings: in vivo, dose 0.47 µmol/kg; summary of the method: as §2
[24] = Drug uptake in human HN-166 cells assessed as increase in drug retention retention at 3 uM in medium with 10% FBS incubated for 5 hrs followed by 40 hrs chase period by inverted fluorescence microscopic analysis; assay type: ADME, cell-based; settings: hn-166, 5 h
Summary of the method: (§6)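 Five-day co-cultures of HN-143 tumor epithelial cells and HN-166 tumor fibroblasts, both primary head & neck tumor cultures grown on collagen-1 under selective media. PS in 10% FBS medium for 5 h, then 40 h chase without PS. Phase-contrast and fluorescence images taken at 100X with 500 ms exposure; signal normalized to recording time and cell number.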

[25] = Drug uptake in human HN-143 cells assessed as increase in drug retention retention at 3 uM in medium with 10% FBS incubated for 5 hrs followed by 40 hrs chase period by inverted fluorescence microscopic analysis; assay type: ADME, cell-based; settings: hn-143, 5 h; summary of the method: as §6
[26] = Drug uptake in tumor of SCID mouse xenografted with FaDu cells at 0.47 micromol/kg, iv pretreated with compound followed by light irradiation at a dose of 135 J/cm2 and 75 mW/cm2 and measured at 6 hrs by IVIS analysis; assay type: ADME, organism-based, Neoplasm; settings: in vivo, dose 0.47 µmol/kg; summary of the method: as §2

| SMILES | Drug uptake [1] | Drug uptake [4] | Drug uptake [6] | Drug uptake [7] | IC50 [8] | IC50 [9] | Drug uptake [10] | Activity [11] | Drug uptake [12] | further results |
| --- | --- | --- | --- | --- | --- | --- | --- | --- | --- | --- |
| CCC1=C(C)c2cc3[nH]c(cc4nc(c5c6[nH]c(cc1n2)c(C)c6C(=O)C5)[C@@H](CCC(=O)OC)[C@@H]4C)c(C)c3C(C)OCc1ccc(C#Cc2cccc(Nc3ncnc4cc(OCCOC)c(OCCOC)cc34)c2)cc1 (some centres not stated) | Active | Active | Active | Active | 20.9 nM | 59.6 nM | Active | 66% | Active | Drug uptake [2]: Active; fold change (FC) [3]: 2; Activity [5]: 66%; Drug uptake [13]: Active |
| CCC1=C(C)c2cc3[nH]c(cc4nc(c5c6[nH]c(cc1n2)c(C)c6C(=O)C5)[C@@H](CCC(=O)OC)[C@@H]4C)c(C)c3COCc1cccc(C#Cc2cccc(Nc3ncnc4cc(OCCOC)c(OCCOC)cc34)c2)c1 | Not Active |  | Not Active |  | 76.3 nM | 23.3 nM |  |  |  | Drug uptake [14]: Active; Drug uptake [15]: Active; Drug uptake [16]: Not Active |
| CCCCCCOC(C)c1c(C)c2cc3nc(c4c5[nH]c(cc6nc(cc1[nH]2)C(C)=C6CC)c(C)c5C(=O)C4)[C@@H](CCC(=O)O)[C@@H]3C (some centres not stated) [HPPH] |  | Active |  | Active | 68.4 nM | 43.8 nM | Active | 30% | Active | Drug uptake [17]: Active; Drug uptake [18]: Active; Activity [19]: 30% |
| CCCCCCOC(C)c1c(C)c2cc3nc(c4c5[nH]c(cc6nc(cc1[nH]2)C(C)=C6CC)c(C)c5C(=O)C4)[C@@H](CCC(=O)NCCCCn1cc(-c2cccc(Nc4ncnc5cc(OCCOC)c(OCCOC)cc45)c2)nn1)[C@@H]3C (some centres not stated) | Active | Active | Active |  | 20.2 nM | 17.6 nM |  |  |  | Activity [20]: 40%; fold change (FC) [21]: 2; Activity [22]: 20%; fold change (FC) [23]: 2; Drug uptake [24]: Active; Drug uptake [25]: Active; Drug uptake [26]: Active |
